Data on 5 compounds can be found in ChEMBL document CHEMBL1126221, “Antimitotic agents: structure-activity studies with some pyridine derivatives” (J Med Chem, 1992).

Each structure is given as a SMILES string. Values joined by “and” are separate entries in the source; they are usually repeats but may differ in a detail not shown here. Equal entries are not always repeated.

Assay [1] concerns L1210. As to the kind of experiment: Concentration required to inhibit proliferation of cultured lymphoid leukemia L1210 cells to 50% growth over 48 hours. The assay is classed as functional, cell-based. To be noted: Mus musculus, L1210, 48 h. In outline: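 Cultured lymphoid leukemia L1210 cells were exposed to agent for 48 h. IC50 is the micromolar concentration that holds proliferation to 50% growth.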

Assay [2] has as its system P388. As to the kind of experiment: Compound was evaluated for antitumor activity against mice implanted with lymphatic leukemia P388 cells (10e6 tumor cells) after intraperitoneal administration of 5 mg/kg per injection (1-5 days). The assay is classed as functional. The settings on record: Mus musculus, P388, ip. A digest of the protocol: (§1)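 Mice implanted ip with 10⁶ lymphocytic leukemia P388 cells; drug given ip on days 1-5. Read-out is % increase in life span (% ILS) versus untreated controls, reported at the highest nontoxic dose tested.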

Assay [3] relates to L1210 (mouse). As to the kind of experiment: Compound was evaluated for antitumor activity against mice implanted with lymphatic leukemia L1210 cells (10e6 tumor cells) after intraperitoneal administration of 50 mg/kg per injection (single dose on day 1). To be noted: L1210, ip, 24 h.
Assay [4] in a line: Compound's concentration required to inhibit proliferation of cultured KB cells to 50% growth during 48 hours. The assay is classed as functional, cell-based. The settings on record: Homo sapiens.
Assay [5] concerns P388. In words: Compound was evaluated for antitumor activity against mice implanted with lymphatic leukemia P388 cells (10e6 tumor cells) after intraperitoneal administration of 100 mg/kg per injection. The settings on record: Mus musculus, P388, ip. The assay is classed as functional.
Assay [6] relates to L1210. As to the kind of experiment: Effect of the compound(10 uM) on DNA synthesis in L1210 cells in culture measured as incorporation of [3H]L-Leu. The assay is classed as functional, Mus musculus. To be noted: in the assay text read “protein synthesis” for “DNA synthesis”. In outline:
(§2)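 Cultured L1210 cells were treated with agent at 2.5–50 μM. Labeled precursor incorporation is reported as percent of control: [3H]dThd into DNA, […] into DNA and RNA, and [3H]L-Leu into protein.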

Assay [7] relates to L1210. In words: Effect of the compound(25 uM) on DNA synthesis in L1210 cells in culture measured as incorporation of [3H]L-Leu. The assay is classed as functional, Mus musculus. To be noted: in the assay text read “protein synthesis” for “DNA synthesis”. In outline: as §2
In assay [8] the test system is L1210. In words: Effect of the compound(5 uM) on DNA synthesis in L1210 cells in culture measured as incorporation of [3H]-L-Leu. The assay is classed as functional, Mus musculus. To be noted: in the assay text read “protein synthesis” for “DNA synthesis”. In outline: as §2
The subject of assay [9] is P388. In words: Compound was evaluated for antitumor activity against mice implanted with lymphatic leukemia P388 cells (10e6 tumor cells) after intraperitoneal administration of 75 mg/kg per injection (1-5 days). The assay is classed as functional. The settings on record: Mus musculus, P388, ip. In outline:
as §1

Assay [10] concerns L1210. As to the kind of experiment: Effect on the mitosis of cultured L1210 cells measured in metaphase at 12 hours and 0 uM concentration. The assay is classed as functional, Mus musculus. In outline:
(§3)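 Cultured L1210 cells were exposed for 12 h to 0, 3, 10, 30, 50 or 100 μM agent. Read-out was the percentage of cells in metaphase.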

Assay [11] relates to L1210. In words: Effect of the compound(10 uM) on DNA synthesis in L1210 cells in culture measured as incorporation of [5-3H]-Urd. The assay is classed as functional, Mus musculus.
Assay [12] concerns L1210. As to the kind of experiment: Effect of the compound(5 uM) on DNA synthesis in L1210 cells in culture measured as incorporation of [5-3H]-Urd. The assay is classed as functional, Mus musculus. A digest of the protocol:
as §2

In assay [13] the test system is L1210. In words: Effect of the compound(10 uM) on RNA synthesis in L1210 cells in culture measured as incorporation of [5-3H]-Urd. The assay is classed as functional, Mus musculus. A digest of the protocol: as §2
Assay [14] deals with L1210. In words: Effect on the mitosis of cultured L1210 cells measured in metaphase at 12 hours and 3 uM concentration. The assay is classed as functional, Mus musculus. A digest of the protocol:
as §3

In assay [15] the test system is L1210. As to the kind of experiment: Effect on the mitosis of cultured L1210 cells measured in metaphase at 12 hours and 10 uM concentration. The assay is classed as functional, Mus musculus. In outline:
as §3

The subject of assay [16] is L1210. As to the kind of experiment: Effect of the compound(5 uM) on RNA synthesis in L1210 cells in culture measured as […]. The assay is classed as functional, Mus musculus.
Assay [17] relates to L1210. In words: Effect of the compound(25 uM) on DNA synthesis in L1210 cells in culture measured as incorporation of [3H]dThd. The assay is classed as functional, Mus musculus. A digest of the protocol:
as §2

For assay [18], the system named is L1210. In words: Effect on the mitosis of cultured L1210 cells measured in metaphase at 12 hours and 100 uM concentration. The assay is classed as functional, Mus musculus. A digest of the protocol:
as §3

Assay [19] has as its system L1210. In words: Effect of the compound(25 uM) on RNA synthesis in L1210 cells in culture measured as […]. The assay is classed as functional, Mus musculus.
Assay [20] has as its system L1210. As to the kind of experiment: Effect of the compound(25 uM) on DNA synthesis in L1210 cells in culture measured as incorporation of [5-3H]-Urd. The assay is classed as functional, Mus musculus. In outline:
as §2

Assay [21] relates to L1210. In words: Effect on the mitosis of cultured L1210 cells measured in metaphase at 12 hours and 30 uM concentration. The assay is classed as functional, Mus musculus. A digest of the protocol: as §3
Assay [22] relates to L1210. In words: Compound was evaluated for antitumor activity against mice implanted with lymphatic leukemia L1210 cells (10e6 tumor cells) after intraperitoneal administration of 50 mg/kg per injection. The assay is classed as functional. To be noted: Mus musculus, L1210, ip.

As to `CCOC(=O)Nc1cc(NC(C)/C(=N/O)c2ccc(O)cc2)c([N+](=O)[O-])c(N)n1` (stereo not drawn), inhibition in assay [1] was half-maximal at 18 µM (IC50). Moreover, in assay [2], the ILS at 5 mg/kg came to 57%.

In [3], `CCOC(=O)Nc1cc(N(C)CC(O)c2ccccc2)c(N)c(N)n1` (stereo not drawn) had an increase in life span (ILS) at 50 mg/kg of 4%.

`CCOC(=O)Nc1cc(N)c(N)c(N)n1`: the IC50 in [4] is 10 µM. In assay [5], this compound showed an ILS at 100 mg/kg of 0%.

`COC(=O)Nc1cc(NC(C)/C(=N/O)c2ccccc2)c([N+](=O)[O-])c(N)n1` (stereo not drawn) returned an IC50 in [1] of 5.8 µM. The Control in assay [6] is 40%; in assay [7], 26%; in assay [8], 79%; in [12], 52% and 89%; in assay [13] it was 52%; in assay [16], 86%. The results for the Control in [17], in [19] and in [20] were 21%, 64% and 65%, respectively. In [9], this compound gave an ILS at 75 mg/kg of 82%. In addition, the Cells in metaphase amounted to 2% in [10]; 3% in [14]; 3% in [15]; 14% in assay [18]; 25% in [21]. For the same compound, the “Uridine incorporation into DNA (% of control)” value in assay [11] was 46% and 62%.

Regarding `CCOC(=O)Nc1cc(NC(c2ccccc2)c2ccccc2)c([N+](=O)[O-])c(N)n1`, in [22], the ILS at 50 mg/kg turned out to be 0%.

One may read the IC50 as the concentration at which inhibition is half-maximal. A low value points to greater potency in that assay. A word on the ILS: it is how much longer treated animals lived than controls. A lower ILS goes with little gain in survival.
